# Experimental data taken from ChEMBL document CHEMBL4130408, “Photoactivation provides a mechanistic explanation for pan-assay interference behaviour of 2-aminopyrroles in lipoxygenase inhibition” (Eur J Med Chem, 2017).
# Target: T1, Polyunsaturated fatty acid lipoxygenase ALOX15 (Homo sapiens) (UniProt P16050)
# T1 sequence (whole entry): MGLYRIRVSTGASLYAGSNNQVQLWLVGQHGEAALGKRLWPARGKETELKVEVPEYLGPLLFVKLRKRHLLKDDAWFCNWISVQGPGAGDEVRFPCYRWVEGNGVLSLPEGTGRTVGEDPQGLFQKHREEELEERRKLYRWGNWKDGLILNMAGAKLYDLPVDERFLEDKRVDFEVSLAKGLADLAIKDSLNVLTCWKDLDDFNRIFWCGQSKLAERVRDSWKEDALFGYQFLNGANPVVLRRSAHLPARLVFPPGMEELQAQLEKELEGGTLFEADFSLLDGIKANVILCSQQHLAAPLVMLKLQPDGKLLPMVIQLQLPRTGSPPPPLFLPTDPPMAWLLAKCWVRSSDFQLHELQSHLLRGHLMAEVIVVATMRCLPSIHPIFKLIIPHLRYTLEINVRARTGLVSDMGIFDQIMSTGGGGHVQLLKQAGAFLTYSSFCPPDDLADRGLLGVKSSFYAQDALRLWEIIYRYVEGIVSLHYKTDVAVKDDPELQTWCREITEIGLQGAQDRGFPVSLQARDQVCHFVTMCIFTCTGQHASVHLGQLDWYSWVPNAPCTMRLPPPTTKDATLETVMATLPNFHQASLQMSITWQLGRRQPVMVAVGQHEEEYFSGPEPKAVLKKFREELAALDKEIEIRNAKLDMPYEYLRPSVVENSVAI
# Assay: Inhibition of recombinant human 15-LOX-1 expressed in Escherichia coli BL21(DE3) assessed as residual activity at 50 uM using linoleic acid as substrate preincubated for 10 mins followed by substrate addition
# Procedure, shortened: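 h-15-LOX-1 (1:100 enzyme stock, 1:400 final) preincubated 10 min at room temperature with inhibitor in 25 mM HEPES pH 7.4, then linoleic acid added to 25 µM final (inhibitor 50 µM final). 13(S)-HpODE formation read as A234 over time, rate taken from linear part within first 16 min; no-inhibitor = 100%, no-enzyme = 0%. Triplicate.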
row,SMILES,Activity [%]
1,Nc1[nH]c(C(=O)c2ccccc2)c(-c2ccc(Cl)cc2Cl)c1C(=O)NCCc1c[nH]c2ccccc12,22.8
2,Nc1[nH]c(C(=O)c2ccccc2)c(-c2ccccc2C(F)(F)F)c1C(=O)NCc1ccc(F)cc1,92.2
3,Nc1[nH]c(C(=O)c2ccccc2)c(-c2cccc3ccccc23)c1C(=O)NCc1ccc(F)c(F)c1,62.2
4,CC(C)(C)C(=O)c1c(N)[nH]c(C(=O)c2ccccc2)c1-c1c(F)cccc1F,91.9
5,COc1ccc(C(=O)c2[nH]c(N)c(C(=O)NCCc3c[nH]c4ccccc34)c2-c2ccc(OC)c(OC)c2)cc1,70.3
6,Nc1[nH]c(C(=O)c2ccccc2)c(-c2ccc(Cl)cc2Cl)c1C(=O)NCCC1=CCCCC1,76.5
7,Nc1[nH]c(C(=O)c2ccc(Br)cc2)c(-c2cccc3ccccc23)c1C(=O)NCCc1c[nH]c2ccccc12,46.7
8,COc1cc(-c2c(C(=O)c3ccccc3)[nH]c(N)c2C(=O)NCCc2c[nH]c3ccccc23)ccc1F,37.1
9,Nc1[nH]c(C(=O)c2ccccc2)c(-c2ccccc2[N+](=O)[O-])c1C(=O)NCCc1c[nH]c2ccccc12,98.1
10,COc1ccc(-c2c(C(=O)c3ccc(Br)cc3)[nH]c(N)c2C(=O)NCCc2c[nH]c3ccccc23)cc1OC,63.8
11,Nc1[nH]c(C(=O)c2ccccc2)c(-c2ccccc2Br)c1C(=O)NC1CCCCC1,86.7
12,NC(=O)c1c(N)[nH]c(C(=O)c2ccccc2)c1-c1ccccc1C(F)(F)F,93.6
13,Nc1[nH]c(C(=O)c2ccc(Br)cc2)c(-c2ccccc2Cl)c1C(=O)NCCc1c[nH]c2ccccc12,71
14,NC(=O)c1c(N)[nH]c(C(=O)c2ccccc2)c1-c1ccc2c(c1)OCO2,92.3
15,Nc1[nH]c(C(=O)c2ccc(Br)cc2)c(-c2ccc(Br)cc2)c1C(=O)N1CCCCC1,63.3
16,Nc1[nH]c(C(=O)c2ccccc2)c(-c2ccc(Cl)cc2[N+](=O)[O-])c1C(=O)NCCc1c[nH]c2ccccc12,72.5
17,NC(=O)c1c(N)[nH]c(C(=O)c2ccccc2)c1-c1ccccn1,82.1
18,Cc1[nH]c2ccccc2c1C(=O)NCc1ccc(CNC(=O)c2c(N)[nH]c3ccccc23)cc1,115
19,Nc1[nH]c(C(=O)c2ccccc2)c(-c2cc(F)ccc2Br)c1C(=O)NCCc1c[nH]c2ccccc12,-29.7
20,CC(C)(C)C(=O)c1c(N)[nH]c(C(=O)c2ccccc2)c1-c1cc2ccccc2nc1Cl,104

row,SMILES,Activity [%]
1,Nc1[nH]c(C(=O)c2ccccc2)c(-c2cccnc2)c1C(=O)NC1CCCCC1,77.5
2,COc1ccc(C(=O)c2[nH]c(N)c(C(=O)NCCc3c[nH]c4ccccc34)c2-c2ccc(Cl)cc2)cc1,68.1
3,COc1ccc(CNC(=O)c2c(N)[nH]c(C(=O)c3ccccc3)c2-c2ccc3ccccc3c2)cc1OC,120
4,CC(C)(C)C(=O)c1c(N)[nH]c(C(=O)c2ccccc2)c1-c1ccc(C(F)(F)F)cc1,86.9
5,Nc1[nH]c(C(=O)c2ccccc2)c(-c2ccc(Cl)cc2F)c1C(=O)NCCc1c[nH]c2ccccc12,74.8
6,Nc1[nH]c(C(=O)c2ccc(Br)cc2)c(-c2ccccc2Br)c1C(=O)NCCc1c[nH]c2ccccc12,83.1
7,Nc1[nH]c(C(=O)c2ccc(Br)cc2)c(-c2c(F)cccc2F)c1C(=O)NCCc1c[nH]c2ccccc12,69.3
8,COc1ccc(C(=O)c2[nH]c(N)c(C(=O)c3c[nH]c4ccccc34)c2-c2ccc(F)c(OC)c2)cc1,75.8
9,COc1ccccc1CCNC(=O)c1c(N)[nH]c(C(=O)c2ccccc2)c1-c1ccc(Cl)cc1Cl,91.7
10,Nc1[nH]c(C(=O)c2ccccc2)c(-c2ccc3c(c2)OCO3)c1C(=O)NCCc1c[nH]c2ccccc12,62.7
11,Nc1[nH]c(C(=O)c2ccc(Br)cc2)c(-c2ccc(Br)cc2)c1C(=O)NC1CCCCC1,83.4
12,Nc1[nH]c(C(=O)c2ccc(Br)cc2)c(-c2ccccn2)c1C(=O)NCCc1c[nH]c2ccccc12,42
13,Nc1[nH]c(C(=O)c2ccccc2)c(-c2cccc3ccccc23)c1C(=O)NC1CCCCC1,65.6
14,N#Cc1c(N)[nH]c(C(=O)c2ccccc2)c1-c1ccccc1Br,62.3
15,CC(C)(C)C(=O)c1c(N)[nH]c(C(=O)c2ccccc2)c1-c1ccc(Cl)cc1Cl,79.9
16,NC(=O)c1c(N)[nH]c(C(=O)c2ccccc2)c1-c1cccnc1,99.1
17,COc1ccc(C(=O)c2[nH]c(N)c(C(N)=O)c2-c2ccc(O)c(OC)c2)cc1,67.1
18,Nc1[nH]c2ccccc2c1C(=O)NCCc1ccc(Cl)cc1Cl,104
19,Nc1[nH]c(C(=O)c2ccc(Br)cc2)c(-c2ccc(Br)cc2)c1C(=O)NCc1ccc(F)cc1,102

# The next lines start with the values.
row,Activity [%],SMILES
1,77.6,Nc1[nH]c(C(=O)c2ccc(Br)cc2)c(-c2ccc(Br)cc2)c1C(=O)NCc1cccc2ccccc12
2,82.5,COc1ccc(-c2c(C(=O)c3ccccc3)[nH]c(N)c2C(=O)c2c[nH]c3ccccc23)cc1OC
3,94,COC(=O)c1c(N)[nH]c(C(=O)c2ccccc2)c1-c1ccc(Br)cc1
4,30.6,Nc1[nH]c(C(=O)c2ccc(Br)cc2)c(-c2ccc(Br)cc2)c1C(=O)NCCc1c[nH]c2ccccc12
5,112,CC(C)(C)C(=O)c1c(N)[nH]c(C(=O)c2ccccc2)c1-c1ccccc1
6,95,Nc1[nH]c(C(=O)c2ccc(Br)cc2)c(-c2ccc(Br)cc2)c1C(=O)NC1CC1
7,70.9,Nc1[nH]c(C(=O)c2ccccc2)c(-c2ccccc2Cl)c1C(=O)c1ccccc1
8,94.7,COc1ccc(-c2c(C(=O)c3ccccc3)[nH]c(N)c2C(=O)c2ccc(Br)cc2)cc1OC
9,92.5,Nc1[nH]c(C(=O)c2ccccc2)c(-c2cccc3ccccc23)c1C(=O)NCc1ccccc1
10,84.9,Nc1[nH]c(C(=O)c2ccccc2)c(-c2cccnc2)c1C(=O)c1ccccc1
11,88.3,Nc1[nH]c(C(=O)c2ccccc2)c(-c2ccc(Cl)cc2Cl)c1C(=O)c1ccc(Br)cc1
12,59.6,Nc1[nH]c(C(=O)c2ccccc2)c(-c2ccc(F)cc2)c1C(=O)NCCc1c[nH]c2ccccc12
13,87.5,Nc1[nH]c(C(=O)c2ccccc2)c(-c2ccc(Br)cc2)c1C(=O)NC1CCCCC1
14,91.7,Nc1[nH]c(C(=O)c2ccccc2)c(-c2ccc(Cl)c(F)c2)c1C(=O)c1c[nH]c2ccccc12
15,59.8,Nc1[nH]c(C(=O)c2ccccc2)c(-c2ccccc2Br)c1C(=O)c1cccs1
16,69,Nc1[nH]c(C(=O)c2ccc(Br)cc2)c(-c2ccccc2)c1C(=O)NCCc1c[nH]c2ccccc12
17,97.3,Nc1[nH]c(C(=O)c2ccccc2)c(-c2ccc(Cl)cc2)c1C(=O)NCc1ccccc1
18,94.5,CC(C)(C)C(=O)c1c(N)[nH]c(C(=O)c2ccccc2)c1-c1ccc(Cl)cc1
19,95.1,Nc1[nH]c(C(=O)c2ccccc2)c(-c2ccncc2)c1C(=O)NCc1cccc2ccccc12

row,Activity [%],SMILES
1,63.2,Nc1[nH]c(C(=O)c2ccccc2)c(-c2ccc(Br)cc2)c1C(=O)c1ccccc1
2,86.6,Nc1[nH]c(C(=O)c2ccccc2)c(-c2ccncc2)c1C(=O)NCc1ccc(Cl)cc1
3,86,Nc1[nH]c(C(=O)c2ccccc2)c(-c2ccc3ccccc3c2)c1C(=O)NCc1ccc(F)cc1
4,88.8,Nc1[nH]c(C(=O)c2ccccc2)c(-c2ccc(Cl)cc2)c1C(=O)NCc1ccco1
5,109,Nc1[nH]c(C(=O)c2ccc(Br)cc2)c(-c2ccncc2)c1C(=O)c1ccccc1
6,61.2,Nc1[nH]c(C(=O)c2ccccc2)c(-c2cccc(Br)c2)c1C(=O)c1ccccc1
7,116,NC(=O)c1c(N)[nH]c(C(=O)c2ccccc2)c1-c1ccccc1
8,104,Nc1[nH]c(C(=O)c2ccccc2)c(-c2ccc(Br)cc2)c1C(=O)NCCCN1CCOCC1
9,98.5,Nc1[nH]c(C(=O)c2ccccc2)c(-c2ccccn2)c1C(=O)c1c[nH]c2cc(F)ccc12
10,2.31,Nc1[nH]c(C(=O)c2ccccc2)c(-c2cccc(C(F)(F)F)c2)c1C(=O)NCc1cccc2ccccc12
11,114,NC(=O)c1c(N)[nH]c(C(=O)c2ccccc2)c1-c1ccccc1Cl
12,81.3,Nc1[nH]c(C(=O)c2ccccc2)c(-c2ccc(Br)cc2)c1C(=O)c1cccs1
13,110,CC(C)(C)C(=O)c1c(N)[nH]c(C(=O)c2ccccc2)c1-c1ccc([N+](=O)[O-])cc1
14,94.1,Nc1[nH]c(C(=O)c2ccccc2)c(-c2ccccc2C(F)(F)F)c1C(=O)c1c[nH]c2ccccc12
15,36,Nc1[nH]c(C(=O)c2ccc(Br)cc2)c(-c2ccc3ccccc3c2)c1C(=O)NCCc1c[nH]c2ccccc12
16,80.6,Nc1[nH]c(C(=O)c2ccccc2)c(-c2ccc3ccccc3c2)c1C(=O)NCCc1ccc(Cl)cc1
17,94.4,Cc1ccc(-c2c(C(=O)c3ccccc3)[nH]c(N)c2C(=O)NCc2ccc(Cl)cc2)cc1
18,53.3,Nc1[nH]c(C(=O)c2ccc(Cl)cc2)c(-c2ccc(Br)cc2)c1C(=O)NCCc1c[nH]c2ccccc12
19,64.5,COc1ccccc1CCNC(=O)c1c(N)[nH]c(C(=O)c2ccccc2)c1-c1ccc(Br)cc1
